Screens: PubChem, Johns Hopkins Ion Channel Center
The list is not random: actives were taken first. Their share in the collection is about 3.7%.
Kir21 block: blocks the mouse Kir2.1 inward-rectifier potassium channel; HEK293-Kir2.1, FluxOR thallium flux fluorescence; hits give low values; hit rate 0.85% among 310,000; B-score at 10 µM;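 active means fluorescence ratio B-score at or below minus 3 SD of library scores, with starting-brightness B-score within 2 SD, cut at about -4.2 in these data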;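 further: channel flux triggered by added potassium and thallium sulfate stimulus; B-score of peak minus minimum fluorescence over baseline after thallium stimulus; more negative B-score means stronger Kir2.1 block with less thallium influx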
Target sequence (P35561 whole entry, looked up): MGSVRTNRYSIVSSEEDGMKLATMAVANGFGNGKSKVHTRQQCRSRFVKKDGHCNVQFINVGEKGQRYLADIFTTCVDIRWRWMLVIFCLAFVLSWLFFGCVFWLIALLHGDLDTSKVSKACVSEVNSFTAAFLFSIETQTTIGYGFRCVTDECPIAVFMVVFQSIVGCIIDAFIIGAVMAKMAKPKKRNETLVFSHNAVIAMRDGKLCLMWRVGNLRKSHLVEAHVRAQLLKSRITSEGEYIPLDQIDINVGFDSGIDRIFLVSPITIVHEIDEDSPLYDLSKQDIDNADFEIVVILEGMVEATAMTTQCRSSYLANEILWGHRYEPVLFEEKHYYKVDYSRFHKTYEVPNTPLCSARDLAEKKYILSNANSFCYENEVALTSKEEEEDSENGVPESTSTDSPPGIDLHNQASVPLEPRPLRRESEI
KCNQ1 act: potentiators or activators of human KCNQ1 potassium channel; P51787; AID 2648; CHO-K1 KCNQ1, thallium flux FluxOR fluorescence; hits give high values; B-score at 10 µM; hit rate 0.35% among 310,000;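 active means fluorescence ratio B-score, a plate-corrected score, at least three library SD, with initial intensity B-score within 5 SD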
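System: Stable KCNQ1 CHO-K1 line | Incubation: 90 min dye loading and 20 min compound exposure, both at room temperature | Measure: Ratio B score | Medium: Assay buffer for compound exposure, DMSO matched across wells | Compound dosing: Single-concentration screen | Probe or stimulus: K+/Tl+ depolarizing stimulus | Measured by: Kinetic FluxOR fluorescence, 10 s baseline plus 110 s post-stimulus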
KCNK9 inh: inhibitors of human KCNK9 two-pore domain potassium channel | Q9NPC2 | HEK293 KCNK9, FluxOR thallium flux fluorescence; hits give low values | B-score at 10 µM | hit rate 1.2% among 310,000;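 active means ratio B-score over 3 SD below the library mean, with starting fluorescence within 5 SD of its mean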;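 further: negative B-score means less thallium flux so channel inhibition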
KCNQ1 inh: inhibitors of human KCNQ1 potassium channel | AID 2642 | CHO-K1 KCNQ1, FluxOR thallium flux fluorescence; hits give high values | hit rate 1.3% among 310,000 | B-score at 10 µM | P51787;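 active means compounds whose thallium flux B-score, printed positive for inhibition, exceeds three library SD while starting fluorescence stays within three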;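 further: channel opened by potassium depolarization with thallium stimulus after 20 min compound exposure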
KCNK3 block: human KCNK3 channel inhibition, primary screen. CHO-KCNK3 thallium flux, FluxOR fluorescence; hits give low values. hit rate 0.84% among 340,000. B-score at 10 µM;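 active means B-score under library mean minus 4 SD, starting fluorescence ratio at most library mean plus 5 SD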;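 further: more negative B-score means stronger inhibition of thallium flux through KCNK3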
hERG rescue: hERG (human) protection from proarrhythmic block | Q12809 | activation (rescue from dofetilide block), less the hit threshold, % at 10 µM | hit rate 0.51% among 310,000 | CHO-hERG, FluxOR thallium flux, dofetilide IC70 present;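 active means activation above the mean of controls blocked by dofetilide plus 5 SD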;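 further: thallium influx through hERG after potassium depolarization seen as dye fluorescence rise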
KCNK9 block conf: confirmation of human KCNK9 potassium channel inhibitors | shares compounds with KCNK9 inh | HEK293 KCNK9 cells, FluxOR thallium flux fluorescence | inhibition, % at 10 µM | hit rate 43% among 4,900;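 active means thallium signal inhibited by more than 5 SD of the compound-free buffer control wells, on both duplicate plates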
Kir2-1 spec: selectivity of KCNK9 modulators against mouse Kir2.1; Kir2.1 cells, FluxOR thallium flux fluorescence; shares compounds with KCNK9 inh; hit rate 4% among 4,900; AID 492993; inhibition, % at 10 µM;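 active means thallium signal drop more than 5 SD beyond the mean of the no-compound control wells, seen in both duplicate plates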;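 further: signal is fluorescence rise after thallium addition divided by baseline fluorescence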
KCNK9 uninduced: non-induced cell nonspecific activity of KCNK9 modulators; hit rate 40% among 4,900; inhibition, % at 10 µM; shares compounds with KCNK9 inh; non-induced KCNK9-HEK293, FluxOR thallium flux; AID 492997;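 active means thallium signal drop beyond 5 SD of the untreated control mean, on both duplicate plates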
Hits are given with their value; n = inactive; x = not tested or not shown.

SMILES | Kir21 block | KCNQ1 act | KCNK9 inh | KCNQ1 inh | KCNK3 block | hERG rescue | KCNK9 block conf | Kir2-1 spec | KCNK9 uninduced
CCN(CC)CCn1c(SCC(=O)Nc2cccc(OC)c2)nc2c(sc3ccccc32)c1=O | n | n | -11.7 | n | n | n | 48.5% | n | 31.5%
CCCCCCOC1(c2ccccc2)OC(=O)c2ccccc21 (stereo unspecified) | n | n | -14.8 | n | n | n | 79.0% | n | 50.0%
Clc1ccc(OCCOCCN2CCCCC2)c(Br)c1 | n | n | n | n | n | n | x | x | x
CC[C@H](C)[C@H](NC(=O)OCc1ccccc1)C(=O)OCC(=O)N1CCN(c2ccc(F)cc2)CC1 | x | x | x | x | n | x | x | x | x
N#C/C(=C\c1cccnc1)c1ccccc1[N+](=O)[O-] | n | n | n | n | n | n | x | x | x
COc1cccc(C2C3=C(N=c4s/c(=C\c5ccc(OCC(=O)O)cc5)c(=O)n42)c2ccccc2CC3)c1 (stereo unspecified) | n | n | n | n | x | n | n | n | n
CC(C)Oc1cccc(C(=O)C2CCCN(C(=O)c3ccc4c(c3)OCO4)C2)c1 (stereo unspecified) | n | n | n | n | n | n | n | n | n
COc1ccc(C(C)=O)cc1CSc1nnc(Nc2ccc(C)cc2C)s1 | n | n | n | n | n | n | x | x | x
COc1ccc(C)cc1NC1=C(Cl)C(=O)N(C2CCCCC2)C1=O | n | n | -17 | n | n | n | 64% | n | 44%
O=C(c1cccc2c1-c1ccccc1C2)N1CCCCC1 | n | n | n | n | n | n | x | x | x
Cc1cccc(CC(=O)Nc2ccc(C(=O)N3CCOCC3)cc2)c1 | n | n | n | n | n | n | x | x | x
Cc1ccc(S(=O)(=O)N2CCC(C(=O)OC(C)C(=O)NC3CCCCC3C)CC2)cc1 (stereo unspecified) | x | x | x | x | n | x | x | x | x
CCCNC(=O)c1ccc(CN2CCOCC2)cc1 | n | n | n | n | n | n | x | x | x
CCOC(=O)C(C)On1c(-c2ccccc2)nc2ccc([N+](=O)[O-])cc21 (stereo unspecified) | n | n | n | n | n | n | x | x | x
COc1cc(NC(=O)c2ccc(C)cc2C)ccc1NC(=O)c1cccs1 | n | n | n | n | n | n | x | x | x
Cc1ccc(S(C)(=O)=O)cc1C(=O)N1CC(C(N)=O)Oc2ccccc21 (stereo unspecified) | n | n | n | n | n | n | x | x | x
CC(=O)Nc1ccccc1N(C)S(=O)(=O)c1ccc(C)cc1 | n | n | -8.3 | n | n | n | n | n | n
Cc1nnc(NC(=O)C2CCN(S(=O)(=O)c3cc([N+](=O)[O-])ccc3Cl)CC2)o1 | x | x | x | x | n | x | x | x | x
Cn1cnc(S(=O)(=O)N2CCN(C(c3ccccc3)c3ccccc3)CC2)c1 | n | n | n | n | n | n | x | x | x
CC(C1CC1)N(Cc1ccccc1)C(=S)Nc1ccccc1Cl (stereo unspecified) | n | n | n | n | n | n | x | x | x
O=C(Nc1nnc(-c2ccncc2)o1)c1ccccc1 | n | n | n | n | n | n | x | x | x
Cc1ccc(S(=O)(=O)N(C)C)cc1-n1c(SCC(=O)N(C)C)nc2ccccc2c1=O | n | n | n | n | n | n | x | x | x
Cc1cccc(N2C(=O)C3CCC(c4ccccc4)CC3C2=O)c1 (stereo unspecified) | n | n | n | n | n | n | n | n | n
C/C(=N\NC(=O)c1ccccc1F)c1cccc(NC(=O)c2ccc(C)cc2)c1 | n | n | n | n | n | n | x | x | x
COc1cc2nc(Nc3ccc(C)c(Cl)c3)nc(N)c2cc1OC | n | n | -16 | n | n | n | n | n | n
COc1ccc(CC(=O)OCC(=O)c2ccc(S(=O)(=O)N3CCCCC3)cc2)cc1 | x | x | x | x | n | x | x | x | x
CCN(CC)CCN1C(=O)C(=O)/C(=C(/O)c2ccc(S(=O)(=O)N3CCOCC3)cc2)C1c1ccc(C(C)(C)C)cc1 (stereo unspecified) | n | n | n | n | n | n | x | x | x
O=C(CSc1nccc(-c2cccs2)n1)Nc1ccc(F)c(Cl)c1 | n | n | -8.24 | n | n | n | n | n | 37.0%
